The values below come from ChEMBL document CHEMBL3856185, “Discovery of a sulfamate-based steroid sulfatase inhibitor with intrinsic selective estrogen receptor modulator properties” (Eur J Med Chem, 2016).

The target in data set [1] is T1, Estrogen receptor (Homo sapiens, UniProt P03372).
T1 sequence (P03372 whole entry): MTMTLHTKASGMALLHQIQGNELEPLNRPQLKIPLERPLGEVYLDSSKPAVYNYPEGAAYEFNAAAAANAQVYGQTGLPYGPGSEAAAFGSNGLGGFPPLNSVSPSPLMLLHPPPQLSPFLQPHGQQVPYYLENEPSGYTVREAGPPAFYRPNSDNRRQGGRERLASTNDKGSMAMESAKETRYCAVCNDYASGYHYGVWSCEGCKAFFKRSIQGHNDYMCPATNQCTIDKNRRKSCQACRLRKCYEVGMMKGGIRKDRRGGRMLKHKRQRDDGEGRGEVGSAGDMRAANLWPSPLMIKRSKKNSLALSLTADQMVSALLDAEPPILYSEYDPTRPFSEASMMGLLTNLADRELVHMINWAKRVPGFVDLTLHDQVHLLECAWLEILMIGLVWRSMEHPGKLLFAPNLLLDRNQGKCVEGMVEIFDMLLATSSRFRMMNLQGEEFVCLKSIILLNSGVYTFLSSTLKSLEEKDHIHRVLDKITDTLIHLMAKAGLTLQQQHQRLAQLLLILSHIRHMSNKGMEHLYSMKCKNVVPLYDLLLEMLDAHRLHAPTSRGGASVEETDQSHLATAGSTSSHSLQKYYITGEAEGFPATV
Kind of data set: Agonist activity at ERalpha in estrogen-sensitive human T47D cells assessed as cell proliferation at 0.01 uM after 7 days by MTS assay. Format: cell-based. Conditions: 168 h. Summed up: (§1)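 Seeded 3000 cells/well, 48 h attachment. Compounds diluted from DMSO (final ≤0.1%) in medium, renewed every 2 days for 7 days. Proliferation read by MTS, 4 h at 37 °C, absorbance 490 nm. Control (medium + DMSO) set to 100%. Mean ± SD of triplicates.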

Data set [2] deals with T1, Estrogen receptor. Kind of data set: Agonist activity at ERalpha in estrogen-sensitive human T47D cells assessed as cell proliferation at 0.1 uM after 7 days by MTS assay. Format: cell-based. The settings on record: 168 h. Summed up: as §1
In data set [3] the target is T1, Estrogen receptor. Kind of data set: Agonist activity at ERalpha in estrogen-sensitive human T47D cells assessed as cell proliferation at 1 uM after 7 days by MTS assay. The settings on record: 168 h. Type of data set: cell-based. Summed up: as §1
Data set [4] has as its target T2, Estrogen receptor (Homo sapiens) (UniProt P03372).
T2 sequence (whole entry): T1 sequence (P03372 whole entry)
Put plainly: Antiestrogenic activity at ERalpha in estrogen-sensitive human T47D cells assessed as blockage of E2 stimulated cell proliferation at 5 uM after 7 days in presence of E2 by MTS assay. Format: cell-based. In a few lines: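 Estrogen-deprived T-47D cells (RPMI, insulin 50 ng/mL, 5% charcoal-stripped FBS) seeded at 3000 cells/well, attached 48 h. Then treated 7 days with compound plus E2 (0.1 nM), medium renewed every 2 days. DMSO final ≤0.1%. MTS added 4 h, A490. Control (medium + DMSO) = 100%. Mean ± SD of triplicates.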

The nature of data set [5]: Cytotoxicity against human Saos2 cells assessed as reduction in cell proliferation at 5 to 10 uM after 7 days by MTS assay. Format: toxicity, cell-based. Conditions: saos-2, 168 h. Summed up:
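Saos-2 cells in phenol-red-free McCoy's 5A with 10% charcoal-stripped FBS. Seeded 3000 cells/well, treated after 24 h with compounds from 1 nM to 10 µM (DMSO ≤0.1% final), renewed every 2 days for 7 days. MTS 2 h at 37 °C, absorbance 490 nm. Control (medium + DMSO) = 100%. Mean ± SD of triplicates.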

Data set [6] in a line: Cytotoxicity against estrogen-sensitive human T47D cells assessed as reduction in cell proliferation at 0.01 to 1 uM after 7 days by MTS assay. Format: toxicity, cell-based. The settings on record: 168 h. In a few lines: as §1
In the next data set the target is T3, Steryl-sulfatase (Homo sapiens, UniProt P08842).
T3 sequence (P08842 whole entry): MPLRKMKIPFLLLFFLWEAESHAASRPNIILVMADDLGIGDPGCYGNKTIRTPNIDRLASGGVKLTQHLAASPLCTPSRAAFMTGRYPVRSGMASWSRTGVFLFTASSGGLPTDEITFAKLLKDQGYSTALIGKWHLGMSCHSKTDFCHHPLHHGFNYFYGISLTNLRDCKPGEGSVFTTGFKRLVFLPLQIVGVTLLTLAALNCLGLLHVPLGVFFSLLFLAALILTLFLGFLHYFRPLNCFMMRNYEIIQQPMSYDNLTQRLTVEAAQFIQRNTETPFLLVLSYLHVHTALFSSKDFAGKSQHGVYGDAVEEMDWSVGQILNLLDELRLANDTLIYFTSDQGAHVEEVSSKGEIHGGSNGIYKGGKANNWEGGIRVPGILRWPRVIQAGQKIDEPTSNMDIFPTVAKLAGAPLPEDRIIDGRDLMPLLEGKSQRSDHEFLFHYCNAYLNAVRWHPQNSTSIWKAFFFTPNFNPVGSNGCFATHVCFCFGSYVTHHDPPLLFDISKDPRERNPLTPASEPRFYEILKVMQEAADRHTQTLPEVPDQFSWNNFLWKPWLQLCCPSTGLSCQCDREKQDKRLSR
Put plainly: Inhibition of steroid sulfatase (unknown origin) expressed in HEK293 cells assessed as reduction in transformation of [3H]-E1S to E1 after 2 hrs by liquid scintillation counting. Format: cell-based. Summed up: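 Homogenate of STS-overexpressing HEK-293 cells (lysed by 5 freeze (−80 °C)/thaw (4 °C) cycles) incubated 2 h at 37 °C with inhibitors 0.01–1 µM and [3H]-E1S 9 nM adjusted to 1 µM with E1S, in Tris-acetate pH 7.4 with 5 mM EDTA, 10% glycerol. Xylene extraction separated E1 from E1S; scintillation counting; % inhibition vs no-inhibitor control; IC50 from curve; triplicates, mean ± SD.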

The nature of data set [7]: Cytotoxicity against estrogen-sensitive human T47D cells assessed as reduction in cell proliferation at 5 uM after 7 days by MTS assay. Format: toxicity, cell-based. Conditions: 168 h. Summed up:
as §1

Consider `Cc1ccc(CN(Cc2ccc(C(=O)N3CCc4ccc(O)cc4C3)cc2)Cc2ccco2)s1`, for which the Activity at Estrogen receptor [1] was 97.1%; at Estrogen receptor [2] it was 103.2%; on Estrogen receptor [3], 96.8%; in data set [4], 84%; in data set [5] it was “Toxic”; in data set [6], “Non-Toxic”.
Turning to `O=C(c1ccc(CN(Cc2ccc(O)cc2)Cc2ccco2)cc1)N1CCc2ccc(O)cc2C1`, the results for the Activity on Estrogen receptor [1], on Estrogen receptor [2] and on Estrogen receptor [3] were 108.2%, 138% and 200.3%, respectively.
The matching figures for `O=C(c1ccc(CN(Cc2ccco2)Cc2ccccc2OCCCN2CCCCC2)cc1)N1CCc2ccc(O)cc2C1`: 96.8%, 105.9% and 0%.
As for `O=C(c1ccc(CN(CCCn2ccnc2)Cc2ccco2)cc1)N1CCc2ccc(O)cc2C1`, the Activity at Estrogen receptor [1] is reported as 94.9%; at Estrogen receptor [2], 98.5%; on Estrogen receptor [3], 114.6%.
With `O=C(c1ccc(CN(Cc2ccc(OCCCN3CCCCC3)cc2)Cc2ccco2)cc1)N1CCc2ccc(O)cc2C1`, the Activity worked out at 95.6% on Estrogen receptor [1], 119.7% on Estrogen receptor [2] and 133.7% on Estrogen receptor [3].
Consider `Cc1ccc(CN(Cc2ccc(C(=O)N3CCc4ccc(OS(N)(=O)=O)cc4C3)cc2)Cc2ccco2)s1`, for which the concentration for half-maximal inhibition (IC50) at Steryl-sulfatase was 8.9 nM. For the same compound, the Activity result in data set [7] and in data set [5] was “Toxic” throughout.
For the compound `COc1ccc(CN(Cc2ccc(C(=O)N3CCc4ccc(O)cc4C3)cc2)Cc2ccccn2)cc1`, the Activity at Estrogen receptor [1] was 105.6%; at Estrogen receptor [2] it was 104.6%; at Estrogen receptor [3] it was 100.9%; in data set [7], “Toxic”; in data set [6] it was “Non-Toxic”.
As to `COc1cc2c(cc1OS(N)(=O)=O)CC[C@@H]1[C@@H]2CC[C@@]2(C)[C@H]1CC[C@@]2(O)Cc1ccccc1`, the IC50 on Steryl-sulfatase is 0.05 nM.
Turning to `O=C(c1ccc(CN(Cc2ccccn2)Cc2ccco2)cc1)N1CCc2ccc(O)cc2C1`, the Activity at Estrogen receptor [1] is on record as 104.1%; at Estrogen receptor [2] it was 103.2%; at Estrogen receptor [3], 103.5%; in data set [6] it was “Non-Toxic”.
Turning to `O=C(c1ccc(OCCN2CCCCC2)cc1)c1c(-c2ccc(O)cc2)sc2cc(O)ccc12` [RALOXIFENE], the Activity entry in data set [7] and in data set [5] was “Toxic” in each case.
Consider `O=C(c1ccc(CN(CCCn2ccnc2)Cc2ccccn2)cc1)N1CCc2ccc(O)cc2C1`, for which the Activity amounted to 102.8% at Estrogen receptor [1], 112.9% at Estrogen receptor [2] and 39.2% at Estrogen receptor [3].
As to `O=C(c1ccc(CN(Cc2ccc(Br)cc2)Cc2ccco2)cc1)N1CCc2ccc(O)cc2C1`, the Activity is reported as 106.3% on Estrogen receptor [1], 109.4% on Estrogen receptor [2] and 59.2% at Estrogen receptor [3].
The matching figures for `O=C(c1ccc(CN(Cc2ccccn2)Cc2ccccc2OCCCN2CCCCC2)cc1)N1CCc2ccc(O)cc2C1`: 102.8%, 99.8% and 37.1%.
The matching figures for `O=C(c1ccc(CN(CCN2CCOCC2)Cc2ccco2)cc1)N1CCc2ccc(O)cc2C1`: 108.2%, 105.9% and 118.8%.
With `COc1ccc(CN(Cc2ccc(C(=O)N3CCc4ccc(OS(N)(=O)=O)cc4C3)cc2)Cc2ccccn2)cc1`, in data set [7], the Activity entry was “Toxic”.
Consider `Cc1ccc(CN(Cc2ccc(C(=O)N3CCc4ccc(O)cc4C3)cc2)Cc2ccccn2)s1`, for which the figures for the Activity on Estrogen receptor [1], on Estrogen receptor [2] and on Estrogen receptor [3] were 100.6%, 105.4% and 78.9%, respectively.
Consider `NS(=O)(=O)Oc1ccc2c(c1)CN(C(=O)c1ccc(CN(Cc3ccccn3)Cc3ccco3)cc1)CC2`, for which, in data set [7], the Activity entry was “Toxic”.
As for `O=C(c1ccc(CN(Cc2ccc(OCCCN3CCCCC3)cc2)Cc2ccccn2)cc1)N1CCc2ccc(O)cc2C1`, the Activity on Estrogen receptor [1] is listed as 105.9%; at Estrogen receptor [2] it was 104.5%; on Estrogen receptor [3] it was 60.7%.
